Source: ChEMBL document CHEMBL4680108, “Ancistrolikokine E, a 5,8'-Coupled Naphthylisoquinoline Alkaloid, Eliminates the Tolerance of Cancer Cells to Nutrition Starvation by Inhibition of the Akt/mTOR/Autophagy Signaling Pathway” (2018)
Activity calls are given as the source filed them. No cut-off for these calls is given here.

Key:
PANC-1 [1] = assay: Anti-austerity activity against nutrient-deprived human PANC-1 cells assessed as cell death incubated for 24 hrs by WST-8 assay; format: functional
Outline: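 Human PANC-1 pancreatic cancer cells tested in parallel in nutrient-deprived medium (NDM) and in nutrient-rich DMEM. PC50 is the concentration that kills 50% of cells in NDM without toxicity in DMEM.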

PANC-1 [2] = assay: Induction of morphological changes in human PANC-1 cells cultured in nutrient-deprived medium assessed as cell death measured after 24 hrs by ethidium bromide/acridine orange staining based phase contrast microscopy; format: functional; conditions: dose 1.25-5 µM
Outline: (§1)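 PANC-1 cells (2 × 10^5/well) attached in DMEM for 24 h, washed twice with PBS, then treated in NDM (1.25, 2.5, 5 μM; control in NDM alone) for 24 h. Stained with ethidium bromide/acridine orange and imaged in phase-contrast and red/green fluorescence modes (20× objective).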

PANC-1 [3] = assay: Induction of necrosis in human PANC-1 cells cultured in nutrient-deprived medium assessed as round cell morphology at 5 uM measured after 24 hrs by ethidium bromide/acridine orange staining based phase contrast microscopy; format: functional; outline: as §1
PANC-1 [4] = assay: Induction of necrosis in human PANC-1 cells cultured in nutrient-deprived medium assessed as membrane blebbing at 5 uM measured after 24 hrs by ethidium bromide/acridine orange staining based phase contrast microscopy; format: functional, cell-based; outline: as §1
PANC-1 [5] = assay: Induction of necrosis in human PANC-1 cells cultured in nutrient-deprived medium assessed as rupture of cell membrane at 5 uM measured after 24 hrs by ethidium bromide/acridine orange staining based phase contrast microscopy; format: functional; outline: as §1
PANC-1 [6] = assay: Induction of necrosis in human PANC-1 cells cultured in nutrient-deprived medium assessed as leakage of cellular contents in to the medium at 5 uM measured after 24 hrs by ethidium bromide/acridine orange staining based phase contrast microscopy; format: functional, cell-based; outline: as §1
PANC-1 [7] = assay: Inhibition of cell migration in human PANC1 cells assessed as wound length at 5 uM cultured in nutrient rich DMEM medium measured after 48 hrs by wound healing assay relative to T0; format: functional; set-up: scale not given: the % may be the effect or the level left
Outline: (§2)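 PANC-1 monolayers (5 × 10^5 cells/well), attached 24 h, scratched about 600 μm with a pipet tip, washed with PBS. Exposed in DMEM to 0–10 μM for 48 h in triplicate. Wound length measured at 10 points on phase-contrast images and expressed relative to initial length at T0.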

PANC-1 [8] = assay: Inhibition of cell migration in human PANC1 cells assessed as wound length at 10 uM cultured in nutrient rich DMEM medium measured after 48 hrs by wound healing assay relative to T0; format: functional; set-up: scale not given: the % may be the effect or the level left; outline: as §2
PANC-1 [9] = assay: Inhibition of colony formation in human PANC-1 cells at 2.5 uM cultured in nutrient rich DMEM medium measured after 24 hrs by crystal violet staining based assay relative to control; format: functional
Outline: (§3)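 PANC-1 cells (5 × 10^2/well) attached in DMEM for 24 h, then exposed to 0, 2.5, 5 or 10 μM in DMEM for 24 h (triplicate). Washed, grown in fresh compound-free DMEM for 12 days, fixed in 4% formaldehyde and stained with crystal violet for 10 min. Colony area measured as a percentage of well area.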

PANC-1 [10] = assay: Inhibition of colony formation in human PANC-1 cells at 5 uM cultured in nutrient rich DMEM medium measured after 24 hrs by crystal violet staining based assay relative to control; format: functional; outline: as §3
PANC-1 [11] = assay: Inhibition of colony formation in human PANC-1 cells at 10 uM cultured in nutrient rich DMEM medium measured after 24 hrs by crystal violet staining based assay relative to control; format: functional; outline: as §3
PANC-1 [12] = assay: Inhibition of colony formation in human PANC-1 cells cultured in nutrient rich DMEM medium measured after 24 hrs by crystal violet staining based assay; format: functional, cell-based; conditions: dose 2.5-10 µM; outline: as §3
PANC-1 [13] = assay: Anticancer activity against human PANC-1 cells assessed as inhibition of cell motility at 10 uM measured within 90 mins by digital cell imaging analysis; format: functional, cell-based; conditions: time min <=90
Outline: (§4)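 PANC-1 cells (3 × 10^6) in 35 mm dishes in nutrient-deprived medium (NDM), treated with 10 μM; kept in a stage-top incubator at 37 °C, 5% CO2. Phase-contrast images taken every 10 min for 24 h (145 frames, 20× objective). Untreated cells in NDM served as control.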

PANC-1 [14] = assay: Anticancer activity against human PANC-1 cells assessed as induction of morphological changes at 10 uM measured after 7 hrs by digital cell imaging analysis; format: functional, cell-based; outline: as §4
PANC-1 [15] = assay: Anticancer activity against human PANC-1 cells assessed as cell death at 10 uM measured after 13 hrs by digital cell imaging analysis; format: functional, cell-based; outline: as §4
PANC-1 [16] = assay: Anticancer activity against human PANC-1 cells assessed as cell death at 10 uM measured within 20 hrs by digital cell imaging analysis relative to control; format: functional
Outline: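 PANC-1 cells (3 × 10^6) in 35 mm dishes were exposed to 10 μM compound in nutrient-deprived medium in a stage-top incubator at 37 °C, 5% CO2. Phase-contrast images were taken every 10 min for 24 h (145 frames, 20× objective). Untreated cells in NDM served as control.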

PANC-1 [17] = assay: Induction of apoptotic cell death in human PANC-1 cells cultured in nutrient-deprived medium assessed as membrane blebbing at 5 uM measured after 24 hrs by Hoechst 33342 staining based phase-contrast digital microscopy; format: functional
Outline: (§5)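 Cells (2 × 10^5) plated in 35 mm dishes, left 24 h to attach, washed twice with PBS, then given 5 μM in NDM for 24 h. Hoechst 33342 added directly to the medium for 5 min. Imaged in phase-contrast and fluorescence modes (20× objective).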

PANC-1 [18] = assay: Induction of apoptotic cell death in human PANC-1 cells cultured in nutrient-deprived medium assessed as leakage of cellular contents in to the medium at 5 uM measured after 24 hrs by Hoechst 33342 staining based phase-contrast digital microscopy; format: functional; outline: as §5
PANC-1 [19] = assay: Induction of apoptotic cell death in human PANC-1 cells cultured in nutrient-deprived medium assessed as intact nuclei at 5 uM measured after 24 hrs by Hoechst 33342 staining based phase-contrast digital microscopy; format: functional; outline: as §5
PANC-1 [20] = assay: Induction of apoptotic cell death in human PANC-1 cells cultured in nutrient-deprived medium assessed as chromatin fragmentation at 5 uM measured after 24 hrs by Hoechst 33342 staining based phase-contrast digital microscopy; format: functional; outline: as §5
PANC-1 [21] = assay: Induction of apoptotic cell death in human PANC-1 cells cultured in nutrient-deprived medium assessed as formation of apoptotic bodies at 5 uM measured after 24 hrs by Hoechst 33342 staining based phase-contrast digital microscopy; format: functional; outline: as §5
PANC-1 [22] = assay: Induction of apoptosis in human PANC-1 cells assessed as inhibition of Bcl-2 after 6 hrs by Western blot analysis; format: functional, cell-based; conditions: dose 2.5-40 µM
Outline: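 PANC-1 cells in NDM or DMEM exposed to compound at different concentrations for 6 h, then immunoblotted for Bcl-2, Bcl-xL and caspase-3.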

COc1cc(OC)c(-c2ccc(O)c3c(OC)cc(C)cc23)c2c1C(C)=N[C@H](C)C2
Activity (PANC-1 [1]): Dose-dependent effect | PC50 (PANC-1 [1]): 2.5 µM | Activity (PANC-1 [2]): Dose-dependent effect | Activity (PANC-1 [3]): Active | Activity (PANC-1 [4]): Active | Activity (PANC-1 [5]): Active | Activity (PANC-1 [6]): Active | Activity (PANC-1 [7]): 58% | Activity (PANC-1 [8]): 11% | inhibition at 2.5 µM (PANC-1 [9]): ≤ 90% | inhibition at 5 µM (PANC-1 [10]): 100% | inhibition at 10 µM (PANC-1 [11]): 100% | inhibition (PANC-1 [12]): Dose-dependent effect | inhibition (PANC-1 [13]): Active | Activity (PANC-1 [14]): Active | Activity (PANC-1 [15]): Active | Activity (PANC-1 [16]): 100% | Activity (PANC-1 [17]): Active | Activity (PANC-1 [18]): Active | Activity (PANC-1 [19]): Active | Activity (PANC-1 [20]): inactive | Activity (PANC-1 [21]): inactive | inhibition (PANC-1 [22]): Active
